Assay results pooled from the literature.
Each line is one published result; the experiments were not run side by side.
Target: Insulin receptor-related protein (INSRR, Homo sapiens, UniProt P14616)

CCCS(=O)(=O)Nc1ccc(F)c(C(=O)c2c[nH]c3ncc(-c4ccc(Cl)cc4)cc23)c1F
inhibition (enzyme activity; inhibitor; 1 µM): < 10%

CC(C)(C)c1nc2c(s1)c1nc(N)ncc1c1ccc(NS(=O)(=O)c3c(F)cccc3F)c(F)c12
remaining activity (enzyme activity; inhibitor; radiometric; 1 µM): 107%

CC(C)(O)[C@H]1CC[C@H](Nc2ccc3ncc(-c4cccc(C(F)(F)F)c4)n3n2)CC1
remaining activity (enzyme activity; inhibitor; 1 µM): 77%

O=C(Nc1cnn(-c2csc(C(=O)NC3COC3)c2)c1)Nc1c(F)cccc1Cl
remaining activity (enzyme activity; inhibitor; 5 µM): 75.9%

CN(C)CC#Cc1ccc(OCCCc2sc(N3CCc4cccc(C(=O)Nc5nc6ccccc6s5)c4C3)nc2C(=O)O)c(F)c1
remaining binding (cell-free assay; competition with immobilised ligand; 1 µM): 90%

CCN(CC)CCNC(=O)c1c(C)[nH]c(/C=C2\C(=O)Nc3ccc(F)cc32)c1C
inhibition (enzyme activity; inhibitor; 0.3 µM): 25%

O=C(Nc1cnn(-c2csc(C(=O)NC3COC3)c2)c1)Nc1ccccc1Cl
remaining activity (enzyme activity; inhibitor; 5 µM): 96%

CCOC(=O)c1cc2cc(-c3cc(C(=O)NCc4ccc(C(=O)O)cc4)nn3C)ccc2[nH]1
remaining binding (cell-free assay; competition with immobilised ligand; 0.1 µM): 77%

Cc1ccc(C(=O)Nc2ccc(CN3CCN(C)CC3)c(C(F)(F)F)c2)cc1C#Cc1cnc2cccnn12
remaining signal (cell-free assay; 23.5 nM): 100%

O=C(N[C@H]1CCCCC/C=C\C2C[C@@]2(C(=O)O)NC(=O)[C@@H]2C[C@@H](Oc3ccncc3)CN2C1=O)OC1CCCC1 (stereo partly shown)
remaining binding (binding; competition with immobilised ligand; 1 µM): 100%

Cc1ccc(NC(=O)c2ccc(C)c(C(F)(F)F)c2)cc1C#Cc1nn(C2CCC(O)CC2)c2ncnc(N)c12 (stereo not shown)
remaining signal (cell-free assay; 10 µM): 107%

Cc1cnc(NC2CCOCC2)nc1-n1cnc(C(=O)NC(CN)c2cc(F)cc(Cl)c2)c1 (stereo not shown)
remaining activity (enzyme activity; inhibitor; radiometric; 1 µM): 70%

O=C(Nc1cccnn1)N1CCC(=Cc2cccc(Oc3ccc(C(F)(F)F)cn3)c2)CC1
remaining binding (cell-free assay; competition with immobilised ligand; 1 µM): 100%

Oc1cccc(-c2nc(N3CCOCC3)c3oc4ncccc4c3n2)c1
remaining activity (enzyme activity; inhibitor; 10 µM): 89%

O=C(O)[C@@H]1[C@@H](Cn2nnc3ccccc3c2=O)CC[C@H]1C(=O)c1ccc(OCCC2CCOCC2)cc1
remaining binding (cell-free assay; competition with immobilised ligand; 1 µM): 100%

CC(C)(C)C(=O)c1sc(NC2CCCCC2)nc1N
remaining activity (enzyme activity; inhibitor; 10 µM): 93%

Cc1cc(NC(=O)c2cccc(S(F)(F)(F)(F)F)c2)cc(-n2ccn3nc(-c4cccnc4)cc23)c1
remaining binding (cell-free assay; competition with immobilised ligand; 1 µM): 100%

CC/C(=N\NC(=O)NCc1cccc(O)c1)c1ccc(O)c(C)c1O
inhibition (enzyme activity; inhibitor; 0.1 µM): 1.7%

CCS(=O)(=O)c1cc2cc(C[C@@](O)(CC(C)(C)c3ccc(F)cc3C(N)=O)C(F)(F)F)[nH]c2cn1
remaining binding (cell-free assay; competition with immobilised ligand; 1 µM): 64%

CCN(CC)c1ccc(C2=NNC(=O)CC2C)cc1[N+](=O)[O-] (stereo not shown)
remaining activity (enzyme activity; inhibitor; 10 µM): 97%

CNC(=O)c1cc(Oc2ccc(NC(=O)Nc3ccc(Cl)c(C(F)(F)F)c3)cc2)ccn1
inhibition (enzyme activity; inhibitor; 10 µM): 8%

COc1cc2ncnc(Nc3ccc(Oc4ccccc4)cc3C)c2cc1OC
inhibition (enzyme activity; inhibitor; 1 µM): 3%

Nc1nc(NC2CCCCC2)sc1C(=O)c1ccccc1
remaining activity (enzyme activity; inhibitor; 10 µM): 25%

Cc1ccc(Nc2nccc(N(C)c3ccc4c(C)n(C)nc4c3)n2)cc1S(N)(=O)=O
inhibition (enzyme activity; inhibitor; 0.3 µM): -22%

COc1ccc(COc2ccc(Cc3cnc(N)nc3N)cc2OC)cc1
remaining signal (cell-free assay; 0.5 µM): 99.4%

CN(C)c1ncnc(-c2ccc3nc(Nc4cc(CN5CCN(C(=O)CC(F)(F)F)CC5)ccn4)[nH]c3c2)c1Cl
remaining binding (cell-free assay; competition with immobilised ligand; 1 µM): 95%

COc1cc(Nc2cnc(C#N)c(O[C@H](C)CN(C)C)n2)ncc1-c1cnn(C)c1
remaining activity (enzyme activity; inhibitor; radiometric; 10 µM): 89%

N#CCCc1ccc2c(c1)-c1[nH]c3ccc([N+](=O)[O-])cc3c1CC(=O)N2
remaining signal (cell-free assay; 0.5 µM): 99.2%
